Key:
[1] = system: HCT-116; assay: Cytotoxicity against human HCT116 cells assessed as reduction in cell viability after 48 hrs by WST8 assay; type: functional, cell-based; settings: HCT-116, 48 h
How it was run: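 HCT-116 cells grown in RPMI 1640 with 10% FBS and penicillin/streptomycin, plated near-confluent at 5 × 10^3 cells/well and left 24 h at 37 °C, 5% CO2. Compounds (DMSO stocks 0.01–100 μM) added to give final 0.1–1000 nM, 1% DMSO vehicle. After 48 h, WST-8 added for 2 h, absorbance read at 450 nm (reference 595 nm), vehicle taken as 100%. IC50 by probit analysis; three independent experiments.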

[2] = system: HCT-116; assay: Growth inhibition of human HCT116 cells after 72 hrs by Cell-Titer Glo assay; type: functional; settings: HCT-116, 72 h
How it was run: (§1)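 Cells seeded in 384-well plates at 1–3 × 10^3 cells/well and grown 24 h at 37 °C, 5% CO2. Compounds added at final 0.03 nM to 1 μM (10-point), DMSO vehicle at most 0.25%.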

[3] = system: BXPC-3; assay: Growth inhibition of human BxPC3 cells after 72 hrs by Cell-Titer Glo assay; type: functional; settings: BXPC-3, 72 h; how it was run: as §1
[4] = system: A549; assay: Growth inhibition of human A549 cells after 72 hrs by Cell-Titer Glo assay; type: functional; settings: A549, 72 h; how it was run: as §1
[5] = system: Huh-7; assay: Growth inhibition of human HuH7 cells after 72 hrs by Cell-Titer Glo assay; type: functional; settings: Huh-7, 72 h; how it was run: as §1
[6] = system: MKN-74; assay: Growth inhibition of human MKN74 cells after 72 hrs by Cell-Titer Glo assay; type: functional; settings: MKN-74, 72 h; how it was run: as §1
[7] = system: U-87 MG; assay: Growth inhibition of human U87MG cells after 72 hrs by Cell-Titer Glo assay; type: functional, U-87MG ATCC; how it was run: as §1
[8] = system: SK-OV-3; assay: Growth inhibition of human SKOV3 cells after 72 hrs by Cell-Titer Glo assay; type: functional; settings: SK-OV-3, 72 h; how it was run: as §1
[9] = Growth inhibition of human HEC6 cells after 72 hrs by Cell-Titer Glo assay; type: functional; settings: HEC-6, 72 h; how it was run: as §1
[10] = system: 786-0; assay: Growth inhibition of human 786-O cells after 72 hrs by Cell-Titer Glo assay; type: functional; settings: 786-0, 72 h; how it was run: as §1
[11] = system: MCF7; assay: Growth inhibition of human MCF7 cells after 72 hrs by Cell-Titer Glo assay; type: functional; settings: MCF7, 72 h; how it was run: as §1
[12] = Drug metabolism in mouse liver microsomes after 35 mins in presence of NADPH by LC-MS/MS analysis; type: ADME, microsome; settings: read-out: Drug metabolism
How it was run: (§2)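 Pooled liver microsomes at 0.1 mg/mL protein with 3.25 mmol/L β-NADPH in 125 mmol/L phosphate buffer. Compound at 100 nmol/L, added in CH3CN. Incubated 37 °C for 35 min, stopped with methanol, held at −20 °C for 30 min, then centrifuged. Parent compound loss measured by LC-MS/MS; duplicate incubations.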

[13] = Drug metabolism in human liver microsomes after 35 mins in presence of NADPH by LC-MS/MS analysis; type: ADME, microsome; settings: read-out: Drug metabolism; how it was run: as §2

Structure (SMILES): CC[C@H](C)[C@H]1C(=O)N2CCC[C@H]2C(=O)O[C@H](C(C)(C)C)C[C@@H](C)C[C@H](O)[C@H](C)C(=O)N2CCC(CC2)C(=O)N[C@@H](Cc2ccccc2)C(=O)N(C)[C@@H](C)C(=O)N1C
- IC50 [1]: 0.49 µM

Structure (SMILES): CC[C@H](C)[C@H]1C(=O)N2CCC[C@H]2C(=O)O[C@H](C(C)(C)C)C[C@@H](C)C[C@H](O)[C@H](C)C(=O)NCc2cccc(c2)C(=O)N[C@@H](Cc2ccc(OC)cc2)C(=O)N(C)[C@@H](C)C(=O)N1C
- IC50 [1]: 0.82 µM

Structure (SMILES): CC[C@H](C)[C@H]1C(=O)N2CCC[C@H]2C(=O)O[C@H](C(C)(C)C)C[C@@H](C)C[C@H](O)[C@H](C)C(=O)N2CCC(CC2)C(=O)N[C@@H](Cc2ccc(-c3ccccc3)cc2)C(=O)N(C)[C@@H](C)C(=O)N1C
- IC50 [1]: 0.0011 µM
- GI50 [2]: 0.011 µM
- GI50 [3]: 0.004 µM
- GI50 [4]: 0.0063 µM
- GI50 [5]: 0.0068 µM
- GI50 [6]: 0.008 µM
- GI50 [7]: 0.012 µM
- GI50 [8]: 0.018 µM
- GI50 [9]: 0.023 µM
- GI50 [10]: 0.12 µM
- GI50 [11]: > 1 µM
- metabolised at 35 min [12]: 84%
- metabolised at 35 min [13]: 85%

Structure (SMILES): CC[C@H](C)[C@H]1C(=O)N2CCC[C@H]2C(=O)O[C@H](C(C)(C)C)C[C@@H](C)C[C@H](O)[C@H](C)C(=O)N(C)CCCC(=O)N[C@@H](Cc2ccc(OC)cc2)C(=O)N(C)[C@@H](C)C(=O)N1C
- IC50 [1]: 0.34 µM

Structure (SMILES): CC[C@H](C)[C@H]1C(=O)N2CCC[C@H]2C(=O)O[C@H](C(C)(C)C)C[C@@H](C)C[C@H](O)[C@H](C)C(=O)N2CCC(CC2)C(=O)N[C@@H](Cc2ccc(OC)cc2)C(=O)N(C)[C@@H](CC(C)C)C(=O)N1C
- IC50 [1]: 0.36 µM

Structure (SMILES): CC[C@H](C)[C@H]1C(=O)N2CCC[C@H]2C(=O)O[C@H](C(C)(C)C)C[C@@H](C)C[C@H](O)[C@H](C)C(=O)N2CCC(CC2)C(=O)N[C@@H](Cc2ccc(OC)cc2)C(=O)N(C)CC(=O)N1C
- IC50 [1]: 0.85 µM

Structure (SMILES): CC[C@H](C)[C@H]1C(=O)N2CCC[C@H]2C(=O)O[C@H](C(C)(C)C)C[C@@H](C)C[C@H](O)[C@H](C)C(=O)N(C)CCC(=O)N[C@@H](Cc2ccc(OC)cc2)C(=O)N(C)[C@@H](C)C(=O)N1C
- IC50 [1]: 3.1 µM

Structure (SMILES): COc1ccc(C[C@@H]2NC(=O)C3CCN(CC3)C(=O)[C@@H](C)[C@@H](O)C[C@H](C)C[C@@H](C(C)(C)C)OC(=O)[C@@H]3CCCN3C(=O)[C@H](C(C)C)N(C)C(=O)[C@H](C)N(C)C2=O)cc1
- IC50 [1]: 0.13 µM

Structure (SMILES): CC[C@H](C)[C@H]1C(=O)N2CCC[C@H]2C(=O)O[C@H](C(C)(C)C)C[C@@H](C)C[C@H](O)[C@H](C)C(=O)N(C)Cc2cccc(c2)C(=O)N[C@@H](Cc2ccc(OC)cc2)C(=O)N(C)[C@@H](C)C(=O)N1C
- IC50 [1]: 0.22 µM

Structure (SMILES): CC[C@H](C)[C@H]1C(=O)N2CCC[C@H]2C(=O)O[C@H](C(C)(C)C)C[C@@H](C)C[C@H](O)[C@H](C)C(=O)N2CCC(CC2)C(=O)N[C@@H](Cc2ccc(Cl)cc2)C(=O)N(C)[C@@H](C)C(=O)N1C
- IC50 [1]: 0.069 µM
- GI50 [2]: 0.21 µM
- GI50 [3]: 0.08 µM
- GI50 [4]: 0.19 µM
- GI50 [5]: 0.18 µM
- GI50 [6]: 0.2 µM
- GI50 [7]: 0.32 µM
- GI50 [8]: 0.41 µM
- GI50 [9]: 0.48 µM
- GI50 [10]: > 1 µM
- GI50 [11]: > 1 µM

Structure (SMILES): COc1ccc(C[C@@H]2NC(=O)C3CCN(CC3)C(=O)[C@@H](C)[C@@H](O)C[C@H](C)C[C@@H](C(C)(C)C)OC(=O)[C@@H]3CCCN3C(=O)[C@H](Cc3ccccc3)N(C)C(=O)[C@H](C)N(C)C2=O)cc1
- IC50 [1]: 0.71 µM

Structure (SMILES): CC[C@H](C)[C@H]1C(=O)N2CCC[C@H]2C(=O)O[C@H](C(C)(C)C)C[C@@H](C)C[C@H](O)[C@H](C)C(=O)NCCCC(=O)N[C@@H](Cc2ccc(OC)cc2)C(=O)N(C)[C@@H](C)C(=O)N1C
- IC50 [1]: 2.6 µM

Structure (SMILES): CC[C@H](C)[C@H]1C(=O)N2CCC[C@H]2C(=O)O[C@H](C(C)(C)C)C[C@@H](C)C[C@H](O)[C@H](C)C(=O)N2CCC(CC2)C(=O)N[C@@H](Cc2ccc(OC)cc2)C(=O)N(C)[C@@H](Cc2ccccc2)C(=O)N1C
- IC50 [1]: 1.6 µM

Structure (SMILES): CC[C@H](C)[C@H]1C(=O)N2CCC[C@H]2C(=O)O[C@H](C(C)(C)C)C[C@@H](C)C[C@H](O)[C@H](C)C(=O)N2CCC(CC2)C(=O)N[C@@H](Cc2ccc(OC)cc2)C(=O)N(C)[C@@H](C)C(=O)N1C
- IC50 [1]: 0.12 µM

Structure (SMILES): COc1ccc(C[C@@H]2NC(=O)C3CCN(CC3)C(=O)[C@@H](C)[C@@H](O)C[C@H](C)C[C@@H](C(C)(C)C)OC(=O)[C@@H]3CCCN3C(=O)[C@H](C)N(C)C(=O)[C@H](C)N(C)C2=O)cc1
- IC50 [1]: 7.5 µM

Structure (SMILES): CC[C@H](C)[C@H]1C(=O)N2CCC[C@H]2C(=O)O[C@H](C(C)(C)C)C[C@@H](C)C[C@H](O)[C@H](C)C(=O)NCCC(=O)N[C@@H](Cc2ccc(OC)cc2)C(=O)N(C)[C@@H](C)C(=O)N1C
- IC50 [1]: 3.4 µM

Structure (SMILES): CC[C@H](C)[C@H]1C(=O)N2CCC[C@H]2C(=O)O[C@H](C(C)(C)C)C[C@@H](C)C[C@H](O)[C@H](C)C2=N[C@@H](/C=C(\C)C(=O)N[C@@H](Cc3ccc(OC)cc3)C(=O)N(C)[C@@H](C)C(=O)N1C)CS2 [APRATOXIN A]
- IC50 [1]: 0.0028 µM
- GI50 [2]: 0.011 µM
- GI50 [3]: 0.0049 µM
- GI50 [4]: 0.0064 µM
- GI50 [5]: 0.0072 µM
- GI50 [6]: 0.0097 µM
- GI50 [7]: 0.018 µM
- GI50 [8]: 0.031 µM
- GI50 [9]: 0.039 µM
- GI50 [10]: 0.041 µM
- GI50 [11]: > 1 µM

Structure (SMILES): CO[C@@]12[C@H](COC(N)=O)C3=C(C(=O)C(C)=C(N)C3=O)N1C[C@@H]1N[C@@H]12 [MITOMYCIN]
- GI50 [2]: 0.2 µM
- GI50 [3]: 0.38 µM
- GI50 [4]: 0.08 µM
- GI50 [5]: 2 µM
- GI50 [6]: 1.7 µM
- GI50 [7]: 1.8 µM
- GI50 [8]: 0.1 µM
- GI50 [9]: 1.4 µM
- GI50 [10]: 0.21 µM
- GI50 [11]: 2.5 µM
